From PubChem BioAssay
MrgX1 antag: blocks BAM8-22 activation of human MrgX1 receptor. MRGX1-HEK293 calcium flux, Fluo-4, BAM8-22 antagonism; hits give low values. B-score at 10 µM. 310,000 tested, 1.3% active. AID 588676;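 active = calcium-response B-score plate-corrected more than 3 library SD below zero, starting fluorescence within 5 deviations, no agonist response on first addition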;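 note: peak minus trough fluorescence over baseline after final BAM8-22 challenge near maximal dose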
Target sequence (Q96LB2 whole entry, looked up): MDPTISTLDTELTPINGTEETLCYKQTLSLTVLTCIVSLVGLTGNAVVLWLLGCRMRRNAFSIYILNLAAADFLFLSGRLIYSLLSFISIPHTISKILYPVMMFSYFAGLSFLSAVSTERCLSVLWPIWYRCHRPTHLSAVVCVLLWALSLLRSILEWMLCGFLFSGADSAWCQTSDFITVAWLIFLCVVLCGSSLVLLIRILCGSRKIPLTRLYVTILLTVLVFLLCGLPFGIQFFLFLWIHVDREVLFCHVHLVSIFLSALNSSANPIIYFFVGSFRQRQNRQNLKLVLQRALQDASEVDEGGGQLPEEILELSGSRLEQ
RGS4 act: RGS4 potentiation or activation; HEK293 M3R/inducible RGS4, carbachol calcium flux Fluo4; hits give low values; B-score at 10 µM; 310,000 tested, 0.92% active; AID 463111;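 active = B-score of the integrated calcium signal more than 4 SD below the library mean, with starting fluorescence not abnormally high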;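 note: negative B-score means reduced calcium response which marks RGS4 activation or potentiation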
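Reagent: ECmax carbachol challenge; Test system: M3R-expressing HEK293 line, RGS4 induced by doxycycline; Schedule: overnight RGS4 induction, 30 min dye load 37 °C, 20 min compound RT; Detection: calcium dye Fluo4 fluorescence; Read-out: Agonist-evoked peak-minus-minimum fluorescence over baseline, integrated ratio, B score.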
MrgX1 agonist: activates human MrgX1 receptor signaling | 310,000 tested, 0.44% active | Q96LB2 | B-score at 10 µM | MrgX1-HEK293 cells, Fluo-4 calcium fluorescence, agonist mode; hits give high values;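 active = calcium response B-score plate-corrected fluorescence ratio at least 3 library SD, with starting fluorescence B-score inside 5 SD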
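Material: HEK293 cells stably expressing human MrgX1 receptor | Quantity: 15,000 cells per well | Times: Cells plated overnight, dye loaded 0.5 h 37 °C, 0.5 h room temperature | Measured by: Kinetic Fluo-4 NW fluorescence of intracellular calcium | Control set: Positive and negative controls per plate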
RGS4 inh: human RGS4 inhibition; P49798; 310,000 tested, 0.45% active; HEK293 M3R/RGS4 inducible, Fluo-4 calcium flux; hits give high values; triggered by carbachol at its EC20; B-score at 10 µM;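 active = B-score, a plate-corrected calcium signal, over three deviations above library mean, with baseline fluorescence within five deviations of library mean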;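 note: RGS4 expression induced by doxycycline in cells with stable M3 receptor; B-score is computed from the integrated fluorescence ratio over baseline after carbachol; higher B-score means a larger calcium signal and so more RGS4 inhibition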
Target sequence (P49798 whole entry, looked up): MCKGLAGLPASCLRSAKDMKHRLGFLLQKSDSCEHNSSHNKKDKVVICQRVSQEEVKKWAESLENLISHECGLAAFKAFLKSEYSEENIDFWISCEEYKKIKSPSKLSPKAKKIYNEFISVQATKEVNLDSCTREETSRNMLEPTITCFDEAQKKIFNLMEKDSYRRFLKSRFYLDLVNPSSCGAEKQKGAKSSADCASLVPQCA
MrgX1 PAM: human MrgX1 positive allosteric modulation, primary screen; Q96LB2; MrgX1-HEK293, Fluo-4 calcium flux, FDSS; hits give high values; B-score at 10 µM; 310,000 tested, 0.63% active; AID 588675;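 active = plate-corrected calcium response at least 3 library SD above typical, normal starting fluorescence, not activating the receptor alone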;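 note: compound read alongside a low EC10 to EC30 dose of BAM8-22 agonist; peak minus trough fluorescence over baseline measured at the second addition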
MrgX1 ant reconf: reconfirmed antagonist of human MrgX1 receptor signaling; shares compounds with MrgX1 antag; MrgX1-HEK293, BAM8-22 calcium flux, Fluo-4; hits give low values; remaining BAM8-22 calcium response % of control (hits give low values), % at 10 µM; 2,300 tested, 19% active; AID 602420;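 active = remaining agonist calcium response no higher than 100% minus 3 SD of agonist-only control wells, with starting fluorescence near control levels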;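 note: agonist BAM8-22 given at a near maximal EC90 to ECmax level; peak minus minimum fluorescence divided by baseline after agonist addition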
HEK293 Ca flux: MrgX1 antagonist counter-screen hit in parental HEK293 cells. shares compounds with MrgX1 antag. Fluo-4 calcium fluorescence, FDSS. fluorescence ratio F(max-min)/F0 at 10 µM. 4,000 tested, 2% active. AID 624111;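 active = duplicate-averaged calcium fluorescence ratio at least three times the standard deviation of buffer wells, a nonspecific response in parental cells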
HEK293 Ca counter: activity in parental HEK293 cells without MrgX1 | AID 624114 | fluorescence ratio F(max-min)/F0 at 10 µM | parental HEK293 calcium flux, Fluo-4 fluorescence ratio; hits give high values | 4,000 tested, 0.4% active | shares compounds with MrgX1 antag;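 active = calcium fluorescence ratio, averaged over duplicates, at least 3 SD of the buffer-well ratio, meaning a nonspecific response in receptor-free cells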;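 note: untransfected parental HEK293 lacking MrgX1 used as counterscreen for MrgX1 allosteric activators; fluorescence change taken during the second addition on a kinetic imager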
HEK293 Ca cntr2: activity in parental HEK293 cells lacking MrgX1 receptor; Fluo-4 calcium fluorescence (FDSS); hits give high values; shares compounds with MrgX1 antag; fluorescence ratio F(max-min)/F0 at 10 µM; 4,000 tested, 8.7% active;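 active = calcium fluorescence ratio at least three times the spread of buffer wells, meaning a non-specific response in parental cells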
Each line names hits and unclear results; the compound was inactive in the other large screens (follow-up assays come after a bar, where shown). Most compounds without a hit are left out; they make up all but 3.5% or so of the library.

CC(C)c1nc2cc(C(=O)N3CCN(c4cnccn4)CC3)ccc2o1	none
O=C(CNC(=O)N1CC(=O)Nc2ccccc21)Nc1cc(Cl)ccc1Cl	none
Cc1ccc(NC(=O)/C=C\C(=O)NCC(=O)O)cc1C	none
Cc1cc2cc(CCNS(=O)(=O)c3ccc(F)cc3)c(=O)[nH]c2cc1C	none
CCOc1ccc(CCNC(=O)COC(=O)c2ccc(S(C)(=O)=O)cc2)cc1OCC	none
CCOC(=O)c1cnc(Nc2nc3ccccc3o2)nc1CSc1nnc(C)s1	MrgX1 antag -5.3 | MrgX1 ant reconf inactive | HEK293 Ca flux inactive | HEK293 Ca counter inactive | HEK293 Ca cntr2 inactive
CCSc1nc2sc3c(c2c(=O)n1CC)CC(C)(C)OC3	MrgX1 antag -7.1 | MrgX1 ant reconf inactive | HEK293 Ca flux inactive | HEK293 Ca counter inactive | HEK293 Ca cntr2 inactive
Cc1ccc(C)c(N2CCN(S(=O)(=O)c3ccc4c(c3)C(C)(C)C(=O)N4C)CC2)c1	none
Cc1ccc(-c2nc(C)sc2CC(=O)OCC(=O)Nc2ccc(F)c(Cl)c2)cc1	none
CCOC(=O)C1=C(CSc2nc3c(cc2C#N)CN(C)CC3)OC(N)=C(C#N)C1c1ccc(F)cc1 (stereo not given)	MrgX1 antag -5.39 | MrgX1 ant reconf inactive | HEK293 Ca flux inactive | HEK293 Ca counter inactive | HEK293 Ca cntr2 inactive
Nc1nc(-c2ccc(Br)cc2)cs1	none
C=CCNC(=O)c1ccc(C2SCC(=O)N2Cc2ccccc2)cc1 (stereo not given)	none
CC(=O)Nc1ccc(Oc2cc(NC(C)=O)cc([N+](=O)[O-])c2)cc1	none
Cc1cccc(NC(=O)C2CCCN(S(=O)(=O)c3ccc4[nH]c(=O)ccc4c3)C2)c1 (stereo not given)	MrgX1 antag -6.5 | MrgX1 ant reconf inactive | HEK293 Ca flux inactive | HEK293 Ca counter inactive | HEK293 Ca cntr2 inactive
Cc1ccc(-n2cc(S(=O)(=O)c3ccc(C)cc3)[nH]c2=O)cc1	MrgX1 antag -4.81 | MrgX1 ant reconf inactive | HEK293 Ca flux inactive | HEK293 Ca counter inactive | HEK293 Ca cntr2 inactive
CC(=O)Nc1ccc(NC(=O)Cn2cnc3c(nnn3Cc3ccc(F)cc3)c2=O)cc1	MrgX1 antag -6.8 | MrgX1 ant reconf inactive | HEK293 Ca flux inactive | HEK293 Ca counter inactive | HEK293 Ca cntr2 inactive
C/C(=N\NC(=O)CC1N=C(Cc2ccccc2)NNC1=O)c1ccc(Cl)cc1Cl (stereo not given)	none
Cc1ccc(S(=O)(=O)N(C)C)cc1NC(=O)C(C)OC(=O)/C=C/c1cccs1 (stereo not given)	none
Cc1cccc(C(=O)OC2CCOC2=O)c1O (stereo not given)	none
Cc1c(C(=O)N2CCN(c3ccccc3)CC2)sc2ncnc(N3CCC(C)CC3)c12	none
CCOC(=O)C1CCN(C(=O)CCc2ccccc2)CC1	MrgX1 antag -7.9 | MrgX1 ant reconf inactive | HEK293 Ca flux inactive | HEK293 Ca counter inactive | HEK293 Ca cntr2 inactive
COc1cc(CCN2C(=O)N[C@@H](CCc3ccccc3)C(C(C)=O)=C2C)cc(OC)c1OC	none (no result: RGS4 act, RGS4 inh)
CSc1ccccc1OCc1cc(C(=O)N2CCC(c3ccncc3)CC2)no1	MrgX1 antag -6.1 | MrgX1 ant reconf 80% | HEK293 Ca flux inactive | HEK293 Ca counter inactive | HEK293 Ca cntr2 inactive
O=C(Nc1ccc2cn[nH]c2c1)c1c(Cl)cccc1Cl	none
Cc1nc(SCC(=O)NCc2ccco2)c2c(C)c(C)sc2n1	none
COc1cc(C(=O)OCn2nnc3ccccc3c2=O)cc(OC)c1OC	none
Cc1ccccc1Cc1c(C)nc2ncnn2c1C	MrgX1 antag -7.77 | MrgX1 ant reconf inactive | HEK293 Ca flux inactive | HEK293 Ca counter inactive | HEK293 Ca cntr2 inactive
COc1ccccc1/C=C/C1C(C(=O)OCC(C)C)=C(C)N=C2SCCC(=O)N21 (stereo not given)	none
Cc1ccc(NC(=O)c2sccc2C)cc1S(=O)(=O)N(C)C	MrgX1 antag -5.2 | MrgX1 ant reconf inactive | HEK293 Ca flux inactive | HEK293 Ca counter inactive | HEK293 Ca cntr2 inactive
O=C1O/C(=C/c2ccccc2)N=C1c1ccccc1	MrgX1 antag -5 | MrgX1 ant reconf inactive | HEK293 Ca flux inactive | HEK293 Ca counter inactive | HEK293 Ca cntr2 inactive
Cc1ccccc1C(=O)N1CCC(C(=O)NC(C)c2ccc(-n3ccnc3)cc2)CC1 (stereo not given)	none
O=C1C2CCCN2C(c2ccc(Br)cc2)N1c1ccc(F)cc1 (stereo not given)	MrgX1 antag -5.7 | MrgX1 ant reconf inactive | HEK293 Ca flux inactive | HEK293 Ca counter inactive | HEK293 Ca cntr2 inactive
COC(=O)[C@@H](NC(=O)N1CCN(C(=O)C2COc3ccccc3O2)CC1)C(C)C (stereo not given in full)	none
O=C(NC(=S)NCc1ccccc1)C1CCCCC1	none
O=C(Nc1nc2ccc([N+](=O)[O-])cc2s1)c1ccco1	none
Cc1cccc(C)c1OC(=O)CN(c1ccc(Cl)cc1)S(C)(=O)=O	MrgX1 antag -7.1 | MrgX1 ant reconf inactive | HEK293 Ca flux inactive | HEK293 Ca counter inactive | HEK293 Ca cntr2 inactive
CCN(CC)c1ccc(C(=O)NC(=S)N2CCN(Cc3ccc4c(c3)OCO4)CC2)cc1	MrgX1 antag -5.1 | MrgX1 ant reconf inactive | HEK293 Ca flux inactive | HEK293 Ca counter inactive | HEK293 Ca cntr2 inactive
COc1ccc(NC(=O)N2CCCC2C(=O)Nc2ccc(C)cc2C)cc1 (stereo not given)	none
O=C(/C=C/c1cccc([N+](=O)[O-])c1)N1CCN(c2ccccn2)CC1	none
Cc1cc(NC(=O)CSc2nc(=O)n3cc(Cl)ccc3n2)no1	MrgX1 antag -8.2 | MrgX1 ant reconf 73% | HEK293 Ca flux inactive | HEK293 Ca counter inactive | HEK293 Ca cntr2 inactive
CCC(C)C(NC(=O)c1ccc(Cl)cc1)C(=O)Nc1cccnc1 (stereo not given)	MrgX1 antag -7.6 | MrgX1 ant reconf inactive | HEK293 Ca flux inactive | HEK293 Ca counter inactive | HEK293 Ca cntr2 inactive
CCCNC(=O)c1ccccc1NC(=O)Nc1ccccc1C	none (no result: RGS4 act, RGS4 inh)
O=C(Nc1ccccc1C(=O)O)c1cccc(S(=O)(=O)Nc2ccc(Br)cc2)c1	none
CCN(CC)c1ccc(C(=S)NCc2ccccc2)cc1	none
COc1ccc(S(=O)(=O)NC(N)=NCCc2ccc(OC)c(OC)c2)cc1	MrgX1 antag -7.38 | MrgX1 ant reconf inactive | HEK293 Ca flux inactive | HEK293 Ca counter inactive | HEK293 Ca cntr2 inactive
CC1CCc2[nH]c3ccc(C(=O)N4CCCC(C(F)(F)F)C4)cc3c2C1 (stereo not given)	MrgX1 antag -4.6 | MrgX1 ant reconf inactive | HEK293 Ca flux inactive | HEK293 Ca counter inactive | HEK293 Ca cntr2 inactive
Cc1nc(=O)c(-c2ccccc2)c(C)n1-c1ccc(C(=O)O)cc1	MrgX1 antag -4.92 | MrgX1 ant reconf inactive | HEK293 Ca flux inactive | HEK293 Ca counter inactive | HEK293 Ca cntr2 inactive
